# Laboratory results published in paper PMC4109633 (Drug Design, Development and Therapy, 2014).
# Marks after values point to notes of the source that are not given here.
# How the values were obtained:
# Assay type in all cases: cell-based
# [1] = tested on: Salmonella typhimurium TA1535; experiment: Cytotoxicity in liquid medium; conditions: mean ± SEM
# Procedure, shortened: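 TA1535 was grown in broth microdilution with test compound at 25, 50 or 100 µM. Viability was expressed as % of untreated control (mean ± SEM), triplicate.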
# [2] = tested on: Salmonella typhimurium TA1535; experiment: Ames Salmonella/microsomal mutagenicity assay; conditions: presence of S9 mix, spontaneous 67.0±6.1
# [3] = tested on: Salmonella typhimurium TA1535; experiment: Antimutagenicity assay against sodium azide; conditions: for NaN3 mutagenicity (revertant colonies/plate; mean ± SEM): NaN3 2 μg/plate, spontaneous 29.3±5.3
# Procedure, shortened: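 TA1535 was exposed to test compound at 10 or 20 µM with NaN₃ (2 µg/plate) in two schemes. In pre-exposure, compound and bacteria were shaken 30 min at 37°C before mutagen was added. In co-exposure, bacteria, mutagen and compound were incubated together 30 min at 37°C. Cells were then plated on minimal glucose agar, and revertants counted at 48 h, in triplicate. Mutant frequency = mutant colonies/viable colonies.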
# [4] = tested on: Salmonella typhimurium TA1535; experiment: Antimutagenicity assay against benzo[a]pyrene with S9 mix; conditions: for B[a]P mutagenicity (revertant colonies/plate; mean ± SEM): B[a]P 20 μM + S9 mix, spontaneous 105.0±13.1; for Mutant frequency (benzo[a]pyrene): mutant colonies/viable colonies; for Antimutagenic potential against B[a]P: low concentration investigated
# [5] = co-exposure, 10 μM, mutant colonies/viable colonies
# [6] = co-exposure, 20 μM, mutant colonies/viable colonies
# [7] = pre-exposure, 10 μM, mutant colonies/viable colonies
# [8] = pre-exposure, 20 μM, mutant colonies/viable colonies
Compound,Viability at fluoroarylbichalcophene concentrations (% of control) ([1]; 25 μM),Viability at fluoroarylbichalcophene concentrations (% of control) ([1]; 50 μM),Viability at fluoroarylbichalcophene concentrations (% of control) ([1]; 100 μM),Fluoroarylbichalcophene mutagenicity (revertant colonies/plate; mean ± SEM) ([2]; 10 μM) [revertant colonies/plate],Fluoroarylbichalcophene mutagenicity (revertant colonies/plate; mean ± SEM) ([2]; 20 μM) [revertant colonies/plate],"NaN3 mutagenicity (revertant colonies/plate; mean ± SEM) ([3]; co-exposure, 10 μM) [revertant colonies/plate]","Mutant frequency (sodium azide) [3, 5]","NaN3 mutagenicity (revertant colonies/plate; mean ± SEM) ([3]; co-exposure, 20 μM) [revertant colonies/plate]","Mutant frequency (sodium azide) [3, 6]","NaN3 mutagenicity (revertant colonies/plate; mean ± SEM) ([3]; pre-exposure, 10 μM) [revertant colonies/plate]","Mutant frequency (sodium azide) [3, 7]","NaN3 mutagenicity (revertant colonies/plate; mean ± SEM) ([3]; pre-exposure, 20 μM) [revertant colonies/plate]","B[a]P mutagenicity (revertant colonies/plate; mean ± SEM) ([4]; co-exposure, 10 μM) [revertant colonies/plate]","Mutant frequency (benzo[a]pyrene) ([4]; co-exposure, 10 μM)","B[a]P mutagenicity (revertant colonies/plate; mean ± SEM) ([4]; co-exposure, 20 μM) [revertant colonies/plate]","Mutant frequency (benzo[a]pyrene) ([4]; co-exposure, 20 μM)","B[a]P mutagenicity (revertant colonies/plate; mean ± SEM) ([4]; pre-exposure, 10 μM) [revertant colonies/plate]","Mutant frequency (benzo[a]pyrene) ([4]; pre-exposure, 10 μM)","B[a]P mutagenicity (revertant colonies/plate; mean ± SEM) ([4]; pre-exposure, 20 μM) [revertant colonies/plate]","Mutant frequency (benzo[a]pyrene) ([4]; pre-exposure, 20 μM)",also measured
"N#Cc1ccc(-c2ccc(-c3cccs3)o2)c(F)c1 [Compound 4c, 3-Fluoro-4-(5-(thiophen-2-yl)furan-2-yl)benzonitrile]",104.7±11.6 % of control,61.0±7.0 ^a % of control,2.7±0.4 ^a % of control,65.3±5.4,68.7±5.5,44.7±6.0,0.81,40.0±5.0,0.78,51.0±6.6,0.93,53.7±9.3,279.3±19.5,4.43,269.3±9.0,4.41,177.0±11.3,2.81,153.7±7.0,2.52,Antimutagenic potential against B[a]P ([4]; co-exposure): no significant activity
"[N-]=[N+]=[N-].[Na+] [NaN3, sodium azide, reference compound]",–,–,–,–,–,–,–,–,–,–,–,–,–,–,–,–,–,–,–,–,"Mutant frequency, NaN3 alone ([3]; NaN3 without fluoroarylbichalcophene, mutant colonies/viable colonies): 2.65 (100)"
"Cl.N=C(N)c1ccc(-c2ccc(-c3ccco3)o2)cc1F [Compound 5b, 4-(2,2′-Bifuran-5-yl)-2-fluorobenzamidine hydrochloride salt]",101.7±11.3 % of control,62.0±5.5 ^a % of control,36.7±2.8 ^a % of control,68.7±4.0,65.0±4.9,26.0±2.0,0.50,21.7±2.5,0.43,126.7±11.2,2.45,40.3±6.5,213.7±15.8,3.38,166.0±6.6,2.58,178.0±8.2,2.81,163.0±7.9,2.53,"Mutant frequency (sodium azide) [3, 8]: 0.79; Antimutagenic potential against NaN3 ([3]; pre-exposure, only at 20 μM): strong (40% or more reduction means strong antimutagenic activity)"
"Cl.N=C(N)c1ccc(-c2ccc(-c3cccs3)o2)cc1F [Compound 5d, 2-Fluoro-4-(5-(thiophen-2-yl)furan-2-yl)benzamidine hydrochloride salt]",105.7±4.6 % of control,65.3±3.9 ^a % of control,49.3±3.8 ^a % of control,65.0±7.0,67.7±6.0,43.3±6.8,0.76,20.0±1.0,0.40,65.0±5.0,1.14,44.3±4.5,109.7±8.3,–,101.0±6.0,–,261.0±8.5,4.19,216.7±14.3,3.28,"Mutant frequency (sodium azide) [3, 8]: 0.88"
"N#Cc1ccc(-c2ccc(-c3cccs3)s2)cc1F [Compound 4e, 4-(2,2′-Bithiophen-5-yl)-2-fluorobenzonitrile]",104.0±9.9 % of control,64.7±8.1 ^a % of control,22.3±2.2 ^a % of control,65.3±6.2,66.7±6.7,36.7±4.7,0.66,25.0±5.6,0.48,24.7±3.5,0.44,21.7±2.1,282.3±16.6,4.28,285.0±18.1,4.38,241.3±11.0,3.66,201.0±10.5,3.09,"Mutant frequency (sodium azide) [3, 8]: 0.42; Antimutagenic potential against B[a]P ([4]; co-exposure): no significant activity"
"N#Cc1ccc(-c2ccc(-c3ccco3)o2)c(F)c1 [Compound 4a, 4-(2,2′-Bifuran-5-yl)-3-fluorobenzonitrile]",100.0±8.5 % of control,66.3±5.6 ^a % of control,45.7±3.5 ^a % of control,63.3±5.5,69.7±7.0,75.0±2.3,–,34.3±4.9,0.69,47.7±6.5,0.99,26.0±5.5,270.0±19.0,4.08,268.0±16.6,4.14,267.0±11.0,4.04,267.7±13.0,4.14,"Mutant frequency (sodium azide) [3, 8]: 0.52"
"N#Cc1ccc(-c2ccc(-c3cccs3)o2)cc1F [Compound 4d, 2-Fluoro-4-(5-(thiophen-2-yl)furan-2-yl)benzonitrile]",71.7±5.0 % of control,59.7±4.7 ^a % of control,3.0±0.2 ^a % of control,68.7±6.0,67.7±6.1,47.7±2.7,0.92,49.7±6.4,0.94,36.0±2.7,0.69,29.7±4.0,287.7±16.0,4.38,204.0±5.3,3.29,271.0±16.5,4.12,271.0±12.2,4.37,"Mutant frequency (sodium azide) [3, 8]: 0.56; Antimutagenic potential against B[a]P ([4]; co-exposure): no significant activity"
